Experimental data collected from several papers.
Each line is one published result; the experiments were not run side by side.
RPS6KA6 N-terminal kinase domain: Ribosomal protein S6 kinase alpha-6, N-terminal kinase domain (RPS6KA6, Homo sapiens, UniProt Q9UK32)
RPS6KA6 C-terminal kinase domain: Ribosomal protein S6 kinase alpha-6, C-terminal kinase domain (RPS6KA6, Homo sapiens, UniProt Q9UK32)
RPS6KA6: Ribosomal protein S6 kinase alpha-6 (RPS6KA6, Homo sapiens, UniProt Q9UK32)

SMILES	target	test	setting	measurement	value
COc1cc(Nc2ncc(F)c(Nc3ccc4c(n3)NC(=O)C(C)(C)O4)n2)cc(OC)c1OC	RPS6KA6 N-terminal kinase domain	binding, competition with immobilised ligand	10 µM	inhibition	70%
Nc1ncc(-c2nc(N3CCOCC3)nc(N3CCOCC3)n2)c(C(F)F)n1	RPS6KA6 C-terminal kinase domain	binding, competition with immobilised ligand	10 µM	remaining binding	94%
Cn1cc(-c2cc(F)cc(N3CCn4c(cc5c4CCCC5)C3=O)c2CO)cc(Nc2ccc(N3CCN(C4COC4)CC3)cn2)c1=O	RPS6KA6	enzyme activity, inhibitor	0.1 µM	inhibition	2%
CC(C)(C)c1cc(C=C(C#N)C#N)cc(Br)c1O	RPS6KA6	enzyme activity, inhibitor	0.5 µM	remaining activity	101%
Cn1cncc1[C@](O)(COc1ccc(C#N)cc1-c1ccc(OC(F)(F)F)cc1)c1ccc(C#N)cc1	RPS6KA6 N-terminal kinase domain	cell-free assay, competition with immobilised ligand	1 µM	remaining binding	91%
O=c1[nH]c2ccccc2n1C1CCN(Cc2ccc(-c3[nH]c4cc5ncnc5cc4nc3-c3ccccc3)cc2)CC1	RPS6KA6	cell-free assay	0.5 µM	remaining signal	109%
Cn1cc(-c2cccc(N3CCc4c(sc5c4CC(C)(C)C5)C3=O)c2CO)cc(Nc2ccncn2)c1=O	RPS6KA6	enzyme activity, inhibitor	1 µM	inhibition	9%
Cc1nn(C)cc1-c1nc2c(N3CCN(Cc4ccc(Cl)cc4)CC3)c(Cl)cnc2[nH]1	RPS6KA6 N-terminal kinase domain	binding, competition with immobilised ligand	1 µM	remaining binding	66%
N#CC1(c2ccccn2)CCN(Cc2cc(C(=O)O)c(=O)n3ccccc23)CC1	RPS6KA6 C-terminal kinase domain	cell-free assay, competition with immobilised ligand	1 µM	remaining binding	97%
